Each structure is given as a SMILES string. A value given as a limit tells only on which side of the number the result lay.

The experiment concerns the target T1, Mycobacterial beta-ketoacyl-[acyl-carrier-protein] synthase III (Mycobacterium tuberculosis, UniProt P9WNG3).
T1 sequence (P9WNG3 whole entry): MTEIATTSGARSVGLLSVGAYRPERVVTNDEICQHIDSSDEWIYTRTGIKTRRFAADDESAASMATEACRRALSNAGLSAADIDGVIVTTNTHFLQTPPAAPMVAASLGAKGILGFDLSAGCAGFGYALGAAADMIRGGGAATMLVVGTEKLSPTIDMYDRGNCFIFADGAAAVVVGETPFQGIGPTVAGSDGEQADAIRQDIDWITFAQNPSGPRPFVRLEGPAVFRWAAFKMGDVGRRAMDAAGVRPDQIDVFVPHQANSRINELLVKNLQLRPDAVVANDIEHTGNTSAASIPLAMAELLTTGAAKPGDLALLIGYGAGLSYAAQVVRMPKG
Briefly: In vitro inhibitory activity against the recombinant Mycobacterium tuberculosis Beta-ketoacyl-ACP synthase III mtFabH condensing enzyme. Also on record: species or system H37Rv. In outline: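 Direct end-point scintillation proximity assay with E. coli-expressed recombinant mtFabH (1.0 nM), biotinylated malonyl-ecACP, and myristoyl-CoA in 100 mM sodium phosphate with 0.01% CHAPS and 1 mM DTT. Compounds in DMSO were tested from 500 down to 0.98. After a 5-min 30 °C preincubation, [3H]myristoyl-CoA was added and reacted 20 min at 30 °C. Ethanol quench, streptavidin beads, bead-bound radioactivity counted, IC50 derived.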

Broadly, the IC50 is the point on the concentration scale where inhibition reaches its midpoint. For the compound `CC1=C(O)C(C)(Cc2cc(F)cc(F)c2)SC1=O` (configuration not stated), the IC50 came out at 263 µM. As for `CC1=C(O)C(C)(Cc2ccc(-c3ccc(CO)cc3)cc2)SC1=O` (configuration not stated), the figure is 19 µM. Turning to `CC1=C(O)C(C)(Cc2ccc(-c3ccc(C=O)cc3)cc2)SC1=O` (configuration not stated), the IC50 came to 29 µM. As for `COc1cccc(CC2(C)SC(O)=C(C)C2=O)c1` (configuration not stated), the figure is > 500 µM. Consider `CC1=C(O)C(C)(Cc2ccc(-c3ccc(C(C)(C)C)cc3)cc2)SC1=O` (configuration not stated), for which the IC50 amounted to 25 µM. As for `CC1=C(O)C(C)(Cc2ccc(-c3ccc(C)cc3)cc2)SC1=O` (configuration not stated), the figure is 52 µM; as for `CC1=C(O)C(C)(Cc2ccccc2)SC1=O` (configuration not stated), > 250 µM; as for `CC1=C(O)C(C)(Cc2ccc(I)cc2)SC1=O` (configuration not stated), 153 µM.

For the compound `CC(=O)Nc1cccc(-c2ccc(CC3(C)SC(O)=C(C)C3=O)cc2)c1` (configuration not stated), the IC50 worked out at 119 µM.

Take `CC1=C(O)C(C)(Cc2ccc(-c3ccc(COCc4ccccc4)cc3)cc2)SC1=O` (configuration not stated): the IC50 was 17 µM. As for `CC1=C(O)C(C)(Cc2ccc(F)cc2F)SC1=O` (configuration not stated), the figure is 246 µM; as for `CC1=C(O)C(C)(Cc2cccc(Oc3ccccc3)c2)SC1=O` (configuration not stated), 52 µM. To `CC1=C(O)C(C)(Cc2cccc(-c3ccccc3)c2)SC1=O` (configuration not stated) belongs 215 µM; to `COc1ccc(CC2(C)SC(O)=C(C)C2=O)cc1` (configuration not stated), 155 µM. To `CC1=C(O)C(C)(Cc2ccc(C(C)(C)C)cc2)SC1=O` (configuration not stated) belongs 43 µM.

For `CC1=C(O)C(C)(Cc2ccc(-c3ccccc3)cc2)SC1=O` (configuration not stated), the IC50 amounted to 51 µM. Take `CC1=C(O)C(C)(Cc2ccc(C)cc2)SC1=O` (configuration not stated): the IC50 amounted to 112 µM.

The values above are taken from ChEMBL document CHEMBL1136314, “Biphenyl-based analogues of thiolactomycin, active against Mycobacterium tuberculosis mtFabH fatty acid condensing enzyme” (Bioorg Med Chem Lett, 2003).
